Measurements from ChEMBL document CHEMBL1134611, “Agonist activity at the kinin B1 receptor: structural requirements of the central tetrapeptide” (J Med Chem, 2001).
Activity calls are given as the source filed them. No cut-off for these calls is given here. Numbered stars: 1 amine (or outer) side, 2 acyl side, 3 side chain; on linkers, the order of the positions; unused ones are H or OH. Square brackets hold non-standard residues; d marks the D form. Peptide text beside a SMILES is read from it. X2 = O=C(C1(N[*:1])CCCCCCCCCCC1)[*:2]; X1 = O=C(C1(N[*:1])CCCCCCCC1)[*:2]; 12Ado = NCCCCCCCCCCCC(=O)O; Ac8c = NC1(C(=O)O)CCCCCCC1; Ac7c = NC1(C(=O)O)CCCCCC1; Ac6c = NC1(C(=O)O)CCCCC1

These molecules were tested against T1, B1 bradykinin receptor (Rattus norvegicus) (UniProt P97583) (assay: Agonistic activity against Bradykinin receptor B1 of rat ileum longitudinal smooth muscle; Inactive).
T1 sequence (whole entry): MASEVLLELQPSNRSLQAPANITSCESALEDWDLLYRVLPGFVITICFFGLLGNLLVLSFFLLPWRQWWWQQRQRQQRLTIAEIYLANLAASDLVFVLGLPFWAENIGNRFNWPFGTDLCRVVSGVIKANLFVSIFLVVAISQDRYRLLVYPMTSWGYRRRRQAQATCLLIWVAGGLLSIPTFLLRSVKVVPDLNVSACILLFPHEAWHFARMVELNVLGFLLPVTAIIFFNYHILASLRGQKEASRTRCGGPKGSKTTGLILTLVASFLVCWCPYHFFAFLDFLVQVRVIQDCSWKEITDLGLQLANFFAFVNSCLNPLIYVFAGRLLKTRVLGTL
Format: functional, tissue-based
Outline: (§1)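 Rat ileum longitudinal muscle-myenteric plexus strips in oxygenated (95% O2, 5% CO2) Krebs' solution with indomethacin and guanethidine (3 µM each), chlorpheniramine and atropine (1 µM each). Cumulative concentration-response curves of contraction, run with thiorphan, bestatin and captopril (1 µM each). pD2 = -log molar agonist concentration giving 50% of maximal effect; mean ± SEM, 4-10 experiments.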

| Molecule | IA |
| --- | --- |
| NCCCC[C@H](N)C(=O)N[C@@H](CCCN=C(N)N)C(=O)NC1(C(=O)N[C@@H](CO)C(=O)N2CCC[C@H]2C(=O)N[C@@H](Cc2ccccc2)C(=O)O)CCCCCC1 (H-KR[Ac7c]SPF-OH) | inactive |
| H-KRGGGSPF-OH | inactive |

Each molecule was assayed against T1, B1 bradykinin receptor (Rattus norvegicus) (assay: Agonistic activity against Bradykinin receptor B1 of rat ileum longitudinal smooth muscle).
Format: functional, tissue-based
Outline: as §1

| Molecule | pD2 |
| --- | --- |
| NCCCC[C@H](N)C(=O)N[C@@H](CCCN=C(N)N)C(=O)NCC(=O)NC1(C(=O)NCC(=O)N[C@@H](CO)C(=O)N2CCC[C@H]2C(=O)N[C@@H](Cc2ccccc2)C(=O)O)CCCCCC1 (H-KRG[Ac7c]GSPF-OH) | 5.4 |
| NCCCC[C@H](N)C(=O)N[C@@H](CCCN=C(N)N)C(=O)NCC(=O)NC1(C(=O)NCC(=O)N[C@@H](CO)C(=O)N2CCC[C@H]2C(=O)N[C@@H](Cc2ccccc2)C(=O)O)CCCCCCCC1 (H-KRG[X1]GSPF-OH) | 5.4 |
| NCCCC[C@H](N)C(=O)N[C@@H](CCCN=C(N)N)C(=O)NCCCCCCCCCCCC(=O)N[C@@H](CO)C(=O)N1CCC[C@H]1C(=O)N[C@@H](Cc1ccccc1)C(=O)O (H-KR[12Ado]SPF-OH) | 6 |

Next, values leading:

| pD2 | Molecule |
| --- | --- |
| 5.1 | NCCCC[C@H](N)C(=O)N[C@@H](CCCN=C(N)N)C(=O)NCC(=O)NC1(C(=O)NCC(=O)N[C@@H](CO)C(=O)N2CCC[C@H]2C(=O)N[C@@H](Cc2ccccc2)C(=O)O)CCCCC1 (H-KRG[Ac6c]GSPF-OH) |
| 5.7 | NCCCC[C@H](N)C(=O)N[C@@H](CCCN=C(N)N)C(=O)NCC(=O)NC1(C(=O)NCC(=O)N[C@@H](CO)C(=O)N2CCC[C@H]2C(=O)N[C@@H](Cc2ccccc2)C(=O)O)CCCCCCC1 (H-KRG[Ac8c]GSPF-OH) |
| 5.5 | NCCCC[C@H](N)C(=O)N[C@@H](CCCN=C(N)N)C(=O)NCC(=O)NC1(C(=O)NCC(=O)N[C@@H](CO)C(=O)N2CCC[C@H]2C(=O)N[C@@H](Cc2ccccc2)C(=O)O)CCCCCCCCCCC1 (H-KRG[X2]GSPF-OH) |
